# Experimental data published in ChEMBL document CHEMBL1240464, “Synthesis, structure and in vitro antibacterial activities of new hybrid disinfectants quaternary ammonium compounds: pyridinium and quinolinium stilbene benzenesulfonates” (2010).
# Active and inactive are the calls of the source. No cut-off for these calls is given here.
# Experiments:
# Enterococcus faecalis [1] = test: Antibacterial activity against vancomycin-resistant Enterococcus faecalis ATCC 51299 after 8 to 12 hrs by colorimetric microdilution broth technique; type: functional
# Outline: (§1)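 Broth microdilution with a colorimetric read-out. Bacteria were suspended in RPMI1640 with 1% Alamar Blue. Compound was dissolved in DMSO as a 25 mg/ml stock and added to the first row, then serially halved to a 128-fold final dilution. Plates were incubated at 37 °C for 8–12 h. MIC was the lowest concentration preventing the blue-to-red indicator change. Each assay was run at least three times.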
# Staphylococcus aureus [2] = test: Antibacterial activity against methicillin-resistant Staphylococcus aureus ATCC 43300 after 8 to 12 hrs by colorimetric microdilution broth technique; type: functional; outline: as §1
# Shigella sonnei [3] = test: Antibacterial activity against Shigella sonnei after 8 to 12 hrs by colorimetric microdilution broth technique; type: functional
# Outline: (§2)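 Broth microdilution in RPMI1640. Bacterial suspension in RPMI1640 is mixed with 1% Alamar Blue. Sample dissolved in DMSO at 25 mg/ml (stock) is added to the first row, then serially diluted two-fold down the plate to 128-fold. Plates are incubated at 37 °C for 8–12 h. MIC is the lowest concentration preventing the Alamar Blue change from blue to red. At least three repeats.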
# Salmonella typhi [4] = test: Antibacterial activity against Salmonella typhi after 8 to 12 hrs by colorimetric microdilution broth technique; type: functional, Salmonella enterica subsp. enterica serovar Typhi; details: Salmonella enterica; outline: as §1
# Staphylococcus aureus [5] = test: Antibacterial activity against Staphylococcus aureus TISTR517 after 8 to 12 hrs by colorimetric microdilution broth technique; type: functional; outline: as §2
# Enterococcus faecalis [6] = test: Antibacterial activity against Enterococcus faecalis TISTR459 after 8 to 12 hrs by colorimetric microdilution broth technique; type: functional; outline: as §1
# Bacillus subtilis [7] = test: Antibacterial activity against Bacillus subtilis after 8 to 12 hrs by colorimetric microdilution broth technique; type: functional; outline: as §2
# Pseudomonas aeruginosa [8] = test: Antibacterial activity against Pseudomonas aeruginosa after 8 to 12 hrs by colorimetric microdilution broth technique; type: functional; outline: as §2
# Pseudomonas aeruginosa [9] = test: Antibacterial activity against Pseudomonas aeruginosa at up to 300 ug/ml after 8 to 12 hrs by colorimetric microdilution broth technique; type: functional, organism-based; outline: as §2
# Enterococcus faecalis [10] = test: Antibacterial activity against Enterococcus faecalis TISTR459 at up to 300 ug/ml after 8 to 12 hrs by colorimetric microdilution broth technique; type: functional, organism-based; outline: as §2
# Shigella sonnei [11] = test: Antibacterial activity against Shigella sonnei at up to 300 ug/ml after 8 to 12 hrs by colorimetric microdilution broth technique; type: functional, organism-based; outline: as §2
# Staphylococcus aureus [12] = test: Antibacterial activity against Staphylococcus aureus TISTR517 at up to 300 ug/ml after 8 to 12 hrs by colorimetric microdilution broth technique; type: functional, organism-based; outline: as §2
# Salmonella typhi [13] = test: Antibacterial activity against Salmonella typhi at up to 300 ug/ml after 8 to 12 hrs by colorimetric microdilution broth technique; type: functional, organism-based; details: Salmonella enterica subsp. enterica serovar Typhi; outline: as §1
# Bacillus subtilis [14] = test: Antibacterial activity against Bacillus subtilis at up to 300 ug/ml after 8 to 12 hrs by colorimetric microdilution broth technique; type: functional, organism-based; outline: as §2
# Enterococcus faecalis [15] = test: Antibacterial activity against vancomycin-resistant Enterococcus faecalis ATCC 51299 at up to 300 ug/ml after 8 to 12 hrs by colorimetric microdilution broth technique; type: functional, organism-based; outline: as §1
SMILES,MIC (Enterococcus faecalis [1]) [µg/mL],MIC (Staphylococcus aureus [2]) [µg/mL],MIC (Shigella sonnei [3]) [µg/mL],MIC (Salmonella typhi [4]) [µg/mL],MIC (Staphylococcus aureus [5]) [µg/mL],MIC (Enterococcus faecalis [6]) [µg/mL],MIC (Bacillus subtilis [7]) [µg/mL],other results
CN(C)c1ccc(/C=C/c2cccc[n+]2C)cc1.Nc1ccc(S(=O)(=O)[O-])cc1 [listing 1 of 2 here],300,37.5,–,–,–,–,–,–
CCOc1ccc(/C=C/c2ccc3ccccc3[n+]2C)cc1.Nc1ccc(S(=O)(=O)[O-])cc1 [listing 1 of 2 here],75,4.68,75,75,37.5,37.5,37.5,–
CCOc1ccc(/C=C/c2ccc3ccccc3[n+]2C)cc1.Cc1ccc(S(=O)(=O)[O-])cc1,37.5,2.34,150,–,–,37.5,9.37,–
CCOc1ccc(/C=C/c2ccc3ccccc3[n+]2C)cc1.[I-],37.5,2.34,150,–,–,75,37.5,–
CN(C)c1ccc(C=Cc2cccc[n+]2C)cc1.[I-],300,37.5,300,300,300,300,300,MIC (Pseudomonas aeruginosa [8]): 300 µg/mL
CCOc1ccc(/C=C/c2ccc3ccccc3[n+]2C)cc1.Nc1ccc(S(=O)(=O)[O-])cc1 [listing 2 of 2 here],–,–,–,–,–,–,–,MIC (Pseudomonas aeruginosa [9]): inactive
CN(C)c1ccc(/C=C/c2cccc[n+]2C)cc1.O=S(=O)([O-])c1ccc(Br)cc1 [listing 1 of 2 here],–,–,–,–,–,–,–,MIC (Pseudomonas aeruginosa [9]): inactive; MIC (Enterococcus faecalis [10]): inactive; MIC (Shigella sonnei [11]): inactive; MIC (Staphylococcus aureus [12]): inactive; MIC (Salmonella typhi [13]): inactive; MIC (Bacillus subtilis [14]): inactive; MIC (Enterococcus faecalis [15]): inactive
CCOc1ccc(/C=C/c2ccc3ccccc3[n+]2C)cc1.O=S(=O)([O-])c1ccc(Br)cc1 [listing 1 of 2 here],18.8,2.34,75,–,300,37.5,18.8,–
CCOc1ccc(/C=C/c2cccc[n+]2C)cc1.O=S(=O)([O-])c1ccc(Br)cc1 [listing 1 of 2 here],–,–,–,–,–,–,–,MIC (Pseudomonas aeruginosa [9]): inactive; MIC (Enterococcus faecalis [10]): inactive; MIC (Staphylococcus aureus [12]): inactive; MIC (Bacillus subtilis [14]): inactive; MIC (Enterococcus faecalis [15]): inactive
CCOc1ccc(/C=C/c2ccc3ccccc3[n+]2C)cc1.COc1ccc(S(=O)(=O)[O-])cc1 [listing 1 of 2 here],18.8,2.34,150,–,–,75,18.8,–
CCOc1ccc(/C=C/c2ccc3ccccc3[n+]2C)cc1,–,–,–,–,–,–,–,MIC (Pseudomonas aeruginosa [9]): inactive; MIC (Staphylococcus aureus [12]): inactive; MIC (Salmonella typhi [13]): inactive
CN(C)c1ccc(/C=C/c2ccc3ccccc3[n+]2C)cc1.Cc1ccc(S(=O)(=O)[O-])cc1,2.34,2.34,2.34,300,2.34,2.34,2.34,MIC (Pseudomonas aeruginosa [8]): 300 µg/mL
CCOc1ccc(/C=C/c2cccc[n+]2C)cc1.Nc1ccc(S(=O)(=O)[O-])cc1 [listing 1 of 2 here],–,–,–,–,–,–,–,MIC (Pseudomonas aeruginosa [9]): inactive; MIC (Enterococcus faecalis [10]): inactive; MIC (Shigella sonnei [11]): inactive; MIC (Staphylococcus aureus [12]): inactive; MIC (Salmonella typhi [13]): inactive; MIC (Bacillus subtilis [14]): inactive; MIC (Enterococcus faecalis [15]): inactive
CCOc1ccc(/C=C/c2cccc[n+]2C)cc1.O=S(=O)([O-])c1ccc(Br)cc1 [listing 2 of 2 here],–,18.8,300,300,–,–,–,–
CN(C)c1ccc(/C=C/c2cccc[n+]2C)cc1.O=S(=O)([O-])c1ccc(Cl)cc1,150,37.5,–,300,–,–,300,MIC (Pseudomonas aeruginosa [8]): 300 µg/mL
CN(C)c1ccc(/C=C/c2cccc[n+]2C)cc1.Nc1ccc(S(=O)(=O)[O-])cc1 [listing 2 of 2 here],–,–,–,–,–,–,–,MIC (Pseudomonas aeruginosa [9]): inactive; MIC (Enterococcus faecalis [10]): inactive; MIC (Shigella sonnei [11]): inactive; MIC (Staphylococcus aureus [12]): inactive; MIC (Salmonella typhi [13]): inactive; MIC (Bacillus subtilis [14]): inactive
CCOc1ccc(/C=C/c2cccc[n+]2C)cc1.Cc1ccc(S(=O)(=O)[O-])cc1,300,37.5,150,150,150,150,300,MIC (Pseudomonas aeruginosa [8]): 37.5 µg/mL
CN(C)c1ccc(/C=C/c2ccc3ccccc3[n+]2C)cc1.O=S(=O)([O-])c1ccc(Cl)cc1,2.34,2.34,2.34,300,2.34,2.34,2.34,MIC (Pseudomonas aeruginosa [8]): 300 µg/mL
CN(C)c1ccc(/C=C/c2cccc[n+]2C)cc1.COc1ccc(S(=O)(=O)[O-])cc1,150,75,150,150,150,150,150,MIC (Pseudomonas aeruginosa [8]): 150 µg/mL

SMILES,MIC (Enterococcus faecalis [1]) [µg/mL],MIC (Staphylococcus aureus [2]) [µg/mL],MIC (Shigella sonnei [3]) [µg/mL],MIC (Salmonella typhi [4]) [µg/mL],MIC (Staphylococcus aureus [5]) [µg/mL],MIC (Enterococcus faecalis [6]) [µg/mL],MIC (Bacillus subtilis [7]) [µg/mL],other results
CCOc1ccc(/C=C/c2cccc[n+]2C)cc1.COc1ccc(S(=O)(=O)[O-])cc1 [listing 1 of 2 here],–,150,–,–,–,–,–,–
CCOc1ccc(/C=C/c2ccc3ccccc3[n+]2C)cc1.COc1ccc(S(=O)(=O)[O-])cc1 [listing 2 of 2 here],–,–,–,–,–,–,–,MIC (Pseudomonas aeruginosa [9]): inactive; MIC (Staphylococcus aureus [12]): inactive; MIC (Salmonella typhi [13]): inactive
CN(C)c1ccc(/C=C/c2ccc3ccccc3[n+]2C)cc1.O=S(=O)([O-])c1ccc(Br)cc1,2.34,2.34,2.34,300,2.34,2.34,2.34,MIC (Pseudomonas aeruginosa [8]): 300 µg/mL
CN(C)c1ccc(/C=C/c2ccc3ccccc3[n+]2C)cc1.COc1ccc(S(=O)(=O)[O-])cc1 [listing 1 of 2 here],150,2.34,150,–,–,150,75,–
CCOc1ccc(/C=C/c2ccc3ccccc3[n+]2C)cc1.O=S(=O)([O-])c1ccc(Br)cc1 [listing 2 of 2 here],–,–,–,–,–,–,–,MIC (Pseudomonas aeruginosa [9]): inactive; MIC (Salmonella typhi [13]): inactive
CN(C)c1ccc(/C=C/c2cccc[n+]2C)cc1,–,–,–,–,–,–,–,MIC (Enterococcus faecalis [10]): inactive; MIC (Shigella sonnei [11]): inactive; MIC (Staphylococcus aureus [12]): inactive
CN(C)c1ccc(/C=C/c2ccc3ccccc3[n+]2C)cc1.Nc1ccc(S(=O)(=O)[O-])cc1,18.8,2.34,75,75,75,75,18.8,MIC (Pseudomonas aeruginosa [8]): 150 µg/mL
CN(C)c1ccc(/C=C/c2ccc3ccccc3[n+]2C)cc1.[I-],4.68,9.37,4.68,300,18.8,18.8,9.37,MIC (Pseudomonas aeruginosa [8]): 300 µg/mL
CCOc1ccc(/C=C/c2ccc3ccccc3[n+]2C)cc1.O=S(=O)([O-])c1ccc(Cl)cc1,150,2.34,300,–,–,75,75,–
CN(C)c1ccc(/C=C/c2cccc[n+]2C)cc1.Cc1ccc(S(=O)(=O)[O-])cc1,300,37.5,300,300,300,300,150,MIC (Pseudomonas aeruginosa [8]): 150 µg/mL
CCOc1ccc(/C=C/c2cccc[n+]2C)cc1.O=S(=O)([O-])c1ccc(Cl)cc1,–,75,–,–,–,–,–,–
CN(C)c1ccc(/C=C/c2cccc[n+]2C)cc1.O=S(=O)([O-])c1ccc(Br)cc1 [listing 2 of 2 here],–,75,–,–,–,–,–,–
CN[C@H](CC(C)C)C(=O)N[C@H]1C(=O)N[C@@H](CC(N)=O)C(=O)N[C@H]2C(=O)N[C@H]3C(=O)N[C@H](C(=O)N[C@H](C(=O)O)c4cc(O)cc(O)c4-c4cc3ccc4O)[C@H](O)c3ccc(c(Cl)c3)Oc3cc2cc(c3O[C@@H]2O[C@H](CO)[C@@H](O)[C@H](O)[C@H]2O[C@H]2C[C@](C)(N)[C@H](O)[C@H](C)O2)Oc2ccc(cc2Cl)[C@H]1O [VANCOMYCIN],2.34,< 2.34,2.34,2.34,9.37,9.38,2.34,MIC (Pseudomonas aeruginosa [8]): 2.34 µg/mL
CCOc1ccc(/C=C/c2cccc[n+]2C)cc1.Nc1ccc(S(=O)(=O)[O-])cc1 [listing 2 of 2 here],–,75,–,–,–,–,–,–
CN(C)c1ccc(/C=C/c2ccc3ccccc3[n+]2C)cc1.COc1ccc(S(=O)(=O)[O-])cc1 [listing 2 of 2 here],–,–,–,–,–,–,–,MIC (Pseudomonas aeruginosa [9]): inactive; MIC (Staphylococcus aureus [12]): inactive; MIC (Salmonella typhi [13]): inactive
CCOc1ccc(/C=C/c2cccc[n+]2C)cc1,–,–,–,–,–,–,–,MIC (Pseudomonas aeruginosa [9]): inactive; MIC (Enterococcus faecalis [10]): inactive; MIC (Shigella sonnei [11]): inactive; MIC (Staphylococcus aureus [12]): inactive; MIC (Salmonella typhi [13]): inactive; MIC (Bacillus subtilis [14]): inactive; MIC (Enterococcus faecalis [15]): inactive
CCOc1ccc(/C=C/c2cccc[n+]2C)cc1.[I-],–,37.5,300,–,–,–,–,–
CCOc1ccc(/C=C/c2cccc[n+]2C)cc1.COc1ccc(S(=O)(=O)[O-])cc1 [listing 2 of 2 here],–,–,–,–,–,–,–,MIC (Pseudomonas aeruginosa [9]): inactive; MIC (Enterococcus faecalis [10]): inactive; MIC (Shigella sonnei [11]): inactive; MIC (Staphylococcus aureus [12]): inactive; MIC (Salmonella typhi [13]): inactive; MIC (Bacillus subtilis [14]): inactive; MIC (Enterococcus faecalis [15]): inactive
